Legend:
[1] = target: Thyroid hormone receptor alpha (Homo sapiens, UniProt P10827); assay: Displacement of [125I]T3 from recombinant thyroid hormone receptor alpha expressed in sf9 cells by scintillation proximity assay
[2] = target: Thyroid hormone receptor beta (Homo sapiens, UniProt P10828); assay: Displacement of [125I]T3 from recombinant thyroid hormone receptor beta expressed in sf9 cells by scintillation proximity assay
[3] = Inhibition of CYP3A in Sprague-Dawley rat liver microsome at 10 uM; assay type: ADME; settings: microsomes
[4] = system: Hepatocyte; assay: Cmax per10'6 cells in Sprague-Dawley rat hepatocytes at 10 uM; assay type: ADME, Liver; design: dose 10 uM
Procedure, shortened: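 Freshly isolated rat hepatocytes were incubated with compound. Intracellular levels of the active phosphonate were followed over time and expressed per 10⁶ cells, giving Cmax and tmax.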

[5] = Clearance in Sprague-Dawley rat at 5 mg/kg, iv; assay type: ADME, organism-based; design: dose 5 mg/kg, route intravenous; settings: in vivo
Procedure, shortened: (§1)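 Male SD rats received a 5 mg/kg i.v. dose. Parameters were derived from the plasma concentration–time profile of the parent and its active metabolite.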

[6] = Volume of distribution in Sprague-Dawley rat at 5 mg/kg, iv; assay type: ADME, organism-based; design: dose 5 mg/kg, route intravenous; settings: in vivo
[7] = Half life in Sprague-Dawley rat at 5 mg/kg, iv; assay type: ADME, organism-based; design: dose 5 mg/kg, route intravenous; settings: in vivo
Procedure, shortened: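 Male SD rats given a single 5 mg/kg i.v. dose. Half-life derived from the plasma concentration–time profile of the parent compound.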

[8] = Cmax in Sprague-Dawley rat at 5 mg/kg, iv; assay type: ADME, organism-based; design: dose 5 mg/kg, route intravenous; settings: in vivo; procedure, shortened: as §1
[9] = AUC (0 to 24 hrs) in Sprague-Dawley rat at 5 mg/kg, iv; assay type: ADME, organism-based; design: time < 24 hr, dose 5 mg/kg, route intravenous; settings: plasma
Procedure, shortened: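 Male SD rats received MB07344 at 5 mg/kg i.v. Pharmacokinetic parameters, including AUC over 0–24 h, were derived from the temporal plasma concentration profile of MB07344.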

[10] = Drug excretion in Sprague-Dawley rat urine at 2 mg/kg, iv after 96 hrs; assay type: ADME, organism-based; design: dose 2 mg/kg, route intravenous; settings: read-out: Activity
Procedure, shortened: (§2)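 Mass balance used male SD rats (n = 6) given [³H]-labelled compound (2 mg/kg, 45.5 mCi/mmol) as an i.v. bolus. Cumulative radioactivity in urine, wash and feces was monitored at 0, 12, 24, 48, 72 and 96 h.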

[11] = Drug excretion in Sprague-Dawley rat feces at 2 mg/kg, iv after 96 hrs; assay type: ADME, organism-based; design: dose 2 mg/kg, route intravenous; settings: faeces, read-out: Activity; procedure, shortened: as §2
[12] = Drug excretion in bile duct-canulated Sprague-Dawley rat bile at 10 mg/kg, iv; assay type: ADME, organism-based; design: dose 10 mg/kg, route intravenous; settings: read-out: Activity
Procedure, shortened: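 Naïve and bile duct-cannulated SD rats (n = 3 per group) received 10 mg/kg i.v. Compound levels were measured in the collected bile and in plasma.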

[13] = AUC (0 to 24 hrs) in bile-diverted Sprague-Dawley rat at 10 mg/kg, iv; assay type: ADME, organism-based; design: time < 24 hr, dose 10 mg/kg, route intravenous; settings: plasma
Procedure, shortened: (§3)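 Male SD rats, naïve or bile duct-cannulated (n = 3 per group), given MB07344 at 10 mg/kg i.v. MB07344 measured in plasma and in collected bile. AUC over 0–24 h taken from the plasma concentration–time profile.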

[14] = AUC (0 to 24 hrs) in Sprague-Dawley rat at 10 mg/kg, iv; assay type: ADME, organism-based; design: time < 24 hr, dose 10 mg/kg, route intravenous; settings: plasma; procedure, shortened: as §3

Thyroid hormone receptor beta, sequence (P10828 whole entry): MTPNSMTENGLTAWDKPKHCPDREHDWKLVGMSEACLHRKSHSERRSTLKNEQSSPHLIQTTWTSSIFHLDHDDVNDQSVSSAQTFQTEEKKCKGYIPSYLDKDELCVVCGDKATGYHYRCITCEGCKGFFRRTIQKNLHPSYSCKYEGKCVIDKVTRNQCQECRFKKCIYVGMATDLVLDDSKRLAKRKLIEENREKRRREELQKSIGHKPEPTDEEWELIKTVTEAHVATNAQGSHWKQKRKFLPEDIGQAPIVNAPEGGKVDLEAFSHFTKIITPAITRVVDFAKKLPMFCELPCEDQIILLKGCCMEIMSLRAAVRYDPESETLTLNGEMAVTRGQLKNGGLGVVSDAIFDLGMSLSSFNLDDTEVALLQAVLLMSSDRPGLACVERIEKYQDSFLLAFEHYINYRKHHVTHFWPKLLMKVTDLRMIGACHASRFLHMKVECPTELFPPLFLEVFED
Thyroid hormone receptor alpha, sequence (P10827 whole entry): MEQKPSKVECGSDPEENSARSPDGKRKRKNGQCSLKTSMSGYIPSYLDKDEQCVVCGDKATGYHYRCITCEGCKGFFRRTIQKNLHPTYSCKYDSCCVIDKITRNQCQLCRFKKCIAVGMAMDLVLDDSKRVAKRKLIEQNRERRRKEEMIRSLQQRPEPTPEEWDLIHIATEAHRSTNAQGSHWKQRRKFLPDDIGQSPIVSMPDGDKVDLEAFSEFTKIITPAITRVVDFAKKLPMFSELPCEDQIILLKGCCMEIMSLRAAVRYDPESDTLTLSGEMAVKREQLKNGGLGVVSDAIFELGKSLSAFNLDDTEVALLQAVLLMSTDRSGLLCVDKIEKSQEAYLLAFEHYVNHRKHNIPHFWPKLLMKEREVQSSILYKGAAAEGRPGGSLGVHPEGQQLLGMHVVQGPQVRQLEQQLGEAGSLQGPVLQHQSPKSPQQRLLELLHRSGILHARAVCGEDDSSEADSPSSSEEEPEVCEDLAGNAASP

Ki [1]: 35.2 nM
Ki [2]: 2.17 nM
Activity [3]: Not Active
Cmax [4]: 1.77 nmol
clearance [5]: 4.67 mL/min/kg
Vd [6]: 0.39 L/kg
half-life [7]: 1.27 h
Cmax [8]: 40400 ng/mL
AUC(0-t) at 24 h [9]: 16600 ng·h/mL
dose excreted at 96 h [10]: 2%
dose excreted at 96 h [11]: 98%
dose excreted [12]: 50%
AUC(0-t) at 24 h [13]: 48100 ng·h/mL
AUC(0-t) at 24 h [14]: 35100 ng·h/mL
SMILES: Cc1cc(OCP(=O)(O)O)cc(C)c1Cc1ccc(O)c(C(C)C)c1 [MB07344]

— ChEMBL document CHEMBL1156517, “Targeting thyroid hormone receptor-beta agonists to the liver reduces cholesterol and triglycerides and improves the therapeutic index” (Proc Natl Acad Sci U S A, 2007)
